Laboratory results published in ChEMBL document CHEMBL5370602, “Structure-Based Design of a Lead Compound Derived from Natural Schweinfurthins with Antitumor Properties That Target Oxysterol-Binding Protein” (J Med Chem, 2023).

Key:
[1] = Toxicity in immunodeficient nude mouse model xenografted with high alert medicated patient derived human GBM1 cells assessed as body weight change at 42 mg/kg,po QD for 5 days; format: organism-based; conditions: in vivo, 120 h, time 5 day
How it was run: (§1)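 Female athymic nude mice bearing subcutaneous GBM1-HAM PDX fragments (20 mm³); treatment began day 11 post-implant at tumour volumes 75-196 mm³, 10 per group. Compound i.p. daily in cyclodextrin vehicle (17 days alone, 27 days in combination); temozolomide 42 mg/kg p.o. daily for 5 days in PBS/glucose/Tween 80. Calliper volumes three times weekly; body weight and clinical signs monitored.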

[2] = Toxicity in immunodeficient nude mouse model xenografted with high alert medicated patient derived human GBM1 cells assessed as clinical symptoms at 42 mg/kg,po QD for 5 days; format: organism-based; conditions: in vivo, 120 h, time 5 day; how it was run: as §1
[3] = Antitumor activity in high alert medicated patient derived human GBM1 cells xenografted in immunodeficient nude mouse model assessed as T/C ratio at 42 mg/kg,po QD for 5 days and measured from 9 to 11 days; conditions: time 5 day
[4] = Antitumor activity in high alert medicated patient derived human GBM1 cells xenografted in immunodeficient nude mouse model assessed as tumor growth inhibition at 42 mg/kg,po QD for 5 days and measured from 9 to 11 days; conditions: GBM1, 120 h
[5] = Antitumor activity in high alert medicated patient derived human GBM1 cells xenografted in immunodeficient nude mouse model assessed as change in tumor volume at 42 mg/kg,po QD for 5 days and measured after 11 days relative to control; conditions: time 5 day

Which Activity [1] does the source give for `Cn1nnc2c(C(N)=O)ncn2c1=O` [TEMOZOLOMIDE] here?
Its Activity is “Non-Toxic”.

What about the Activity [2] of the same compound?
The Activity was “Non-Toxic”.

And the T/C [3]?
Its T/C is 62.43%.

What about the TGDI at 42 mg/kg [4] of the same compound?
Its TGDI at 42 mg/kg is 1.34%.

And the Activity [5]?
The Activity was 546.69%.
